From ChEMBL document CHEMBL1132437, “Synthesis and antimicrobial activity of 4H-4-oxoquinolizine derivatives: consequences of structural modification at the C-8 position” (1999) come the findings set out here.

The test system of assay [1] is Staphylococcus aureus. Put plainly: In vitro antibacterial activity against gram-positive Staphylococcus aureus NCTC 10649M. To be noted: Staphylococcus aureus, NCTC 10649; read-out: MIC. In kind it is functional. The gist of the method:
(§1)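 Agar dilution MIC determination following the National Committee for Clinical Laboratory Standards recommendations.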

The subject of assay [2] is Pseudomonas aeruginosa. Put plainly: In vitro antibacterial activity against Gram-negative Pseudomonas aeruginosa 5007. In kind it is functional. Particulars: Pseudomonas aeruginosa; read-out: MIC. The method, boiled down:
as §1

Assay [3] has as its system Enterococcus faecium. Put plainly: In vitro antibacterial activity against gram-positive Enterococcus faecium ATCC 8043. The class given is functional. The method, boiled down:
as §1

For assay [4], the system named is Escherichia coli. Put plainly: In vivo efficacy against Escherichia coli JUHL in mouse protection test after subcutaneous administration. In kind it is functional. The gist of the method: (§2)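 Mouse protection model: mice infected intravenously with 100-fold LD50 of the organism. Compound given by subcutaneous injection or oral gavage at 1 and 5 h after infection, over a dose range. Deaths tracked for 7 days post-inoculation. ED50 is the dose giving 50% survival of treated mice over the trial.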

The test system of assay [5] is Burkholderia cepacia. Kind of assay: In vitro antibacterial activity against gram negative Pseudomonas cepacia 2961. The class given is functional. The gist of the method:
as §1

Assay [6] relates to Mus musculus. Kind of assay: IIn vivo efficacy against Escherichia coli JUHL in mouse protection test after by oral gavage. The class given is functional. The gist of the method: as §2
For assay [7], the system named is Escherichia coli. Kind of assay: In vitro antibacterial activity against gram negative Escherichia coli KNK 437. In kind it is functional. The gist of the method: as §1
Assay [8] concerns Staphylococcus aureus. Put plainly: In vitro antibacterial activity against gram-positive Staphylococcus aureus 1775. The class given is functional. The gist of the method:
as §1

Assay [9] concerns Staphylococcus aureus. Kind of assay: In vivo efficacy against Staphylococcus aureus NCTC 10649M in mouse. In kind it is functional. To be noted: Staphylococcus aureus; read-out: ED50. The method, boiled down:
as §2

The test system of assay [10] is Pseudomonas aeruginosa. Put plainly: In vitro antibacterial activity against gram negative P. aeruginosa DPHP 5263. In kind it is functional. To be noted: Pseudomonas aeruginosa, DPHP 5263; read-out: MIC. The method, boiled down:
as §1

Assay [11] deals with Streptococcus pyogenes. Kind of assay: In vitro antibacterial activity against gram positive Streptococcus pyogenes 930. To be noted: Streptococcus pyogenes; read-out: MIC. In kind it is functional. The gist of the method:
as §1

Assay [12] deals with Mus musculus. Kind of assay: IIn vivo efficacy against Streptococcus pneumoniae ATCC 6303 in mouse protection test after administration by oral gavage. In kind it is functional. The gist of the method: as §2
The subject of assay [13] is Mus musculus. Put plainly: In vivo efficacy against Staphylococcus aureus NCTC 10649M in mouse protection test after subcutaneous administration. In kind it is functional. Particulars: sc. The gist of the method:
as §2

The test system of assay [14] is Streptococcus pneumoniae. Kind of assay: In vivo efficacy against Streptococcus pneumoniae ATCC 6303 in mouse protection test after s.c. administration. In kind it is functional. The method, boiled down:
as §2

Assay [15] concerns Pseudomonas aeruginosa. Kind of assay: In vivo efficacy against Pseudomonas aeruginosa 5007 in mouse protection test after administration by oral gavage. The class given is functional. The method, boiled down: as §2
In assay [16] the test system is Pseudomonas aeruginosa. Kind of assay: In vivo efficacy against Pseudomonas aeruginosa 5007 in mouse protection test after subcutaneous administration. The class given is functional. The gist of the method: as §2
Assay [17] deals with Staphylococcus aureus. Kind of assay: In vivo efficacy against Staphylococcus aureus NCTC 10649M in mouse protection test after p.o. administration. The class given is functional. The gist of the method:
as §2

The subject of assay [18] is Mus musculus. Put plainly: InIn vivo efficacy against Escherichia coli JUHL in mouse protection test after administration by oral gavage. The class given is functional. The method, boiled down: as §2
Assay [19] has as its system Escherichia coli. Put plainly: In vivo efficacy against Escherichia coli JUHL in mouse protection test after p.o. administration. The class given is functional. The gist of the method:
as §2

Assay [20] relates to Mus musculus. Put plainly: In vivo efficacy against Streptococcus pneumoniae ATCC 6303 in mouse protection test […]. In kind it is functional. The method, boiled down: as §2
The subject of assay [21] is Mus musculus. Put plainly: In vivo efficacy against Staphylococcus aureus NCTC 10649M in mouse protection test after sub cutaneous administration. The class given is functional. The method, boiled down: as §2
Assay [22] has as its system Mus musculus. Put plainly: In vivo efficacy against Staphylococcus aureus NCTC 10649M in mouse protection test after administration by subcutaneous administration. In kind it is functional. To be noted: sc. The gist of the method:
as §2

Assay [23] has as its system Staphylococcus aureus. Put plainly: In vitro antibacterial activity against gram-positive Staphylococcus aureus NCTC 10649M.
The mark [24] stands for this setting: Enterococcus faecium, ATCC 8043, read-out: MIC.
The mark [25] stands for this setting: Escherichia coli, sc, read-out: ED50.
Setting [26] is: Burkholderia cepacia, read-out: MIC.
Where [27] appears, read: Escherichia coli, read-out: MIC.
[28] abbreviates: Staphylococcus aureus, read-out: MIC.
[29] abbreviates: Pseudomonas aeruginosa, po, read-out: ED50.
Setting [30] is: Pseudomonas aeruginosa, sc, read-out: ED50.
Setting [31] is: Staphylococcus aureus, po, read-out: ED50.

The structures appear in SMILES notation. Values after ≈ are worked out from the molar mass of the structure shown. Bounds are passed on as bounds.

Regarding `CN[C@@H]1CN(c2c(F)cn3c(=O)c(C(=O)O)cc(C4CC4)c3c2C)C[C@@H]1C`, the MIC in assay [1] is 0.02 µg/mL (≈ 0.0536 µM); in assay [2] it was 0.39 µg/mL (≈ 1.04 µM); in assay [3] (setting [24]) it was 0.1 µg/mL (≈ 0.268 µM); in assay [5] (setting [26]), 1.56 µg/mL (≈ 4.18 µM); in assay [7] (setting [27]), 0.1 µg/mL (≈ 0.268 µM); in assay [8] (setting [28]), 0.39 µg/mL (≈ 1.04 µM). Also, the MIC in assay [10] is 6.1 µg/mL (≈ 16.3 µM); in assay [11], 0.1 µg/mL (≈ 0.268 µM). The 50% effective dose (ED50) in assay [4] (setting [25]) was 0.5 mg/kg; in assay [6], 2.7 mg/kg; in assay [9], 1.3 mg/kg.
As for `Cc1c(N2C[C@H]3CCN[C@H]3C2)c(F)cn2c(=O)c(C(=O)O)cc(C3CC3)c12`, the 50% effective dose (ED50) in [12] is 11.2 mg/kg; in assay [13], 1.5 mg/kg; in assay [14] (Streptococcus pneumoniae, sc, read-out: ED50) it was 2.3 mg/kg; in assay [15] (setting [29]) it was greater than 50 mg/kg; in [4] (setting [25]), 0.8 mg/kg; in assay [16] (setting [30]) it was 18 mg/kg. Besides, the 50% effective dose (ED50) in assay [17] (setting [31]) was determined as 5 mg/kg; in [18] it was 10 mg/kg. Moreover, the MIC in [1] came to 0.1 µg/mL (≈ 0.269 µM); in assay [3] (setting [24]), 0.2 µg/mL (≈ 0.538 µM); in assay [5] (setting [26]), 0.78 µg/mL (≈ 2.1 µM); in assay [7] (setting [27]), 0.39 µg/mL (≈ 1.05 µM); in [8] (setting [28]), 6.2 µg/mL (≈ 16.7 µM); in assay [10], 0.62 µg/mL (≈ 1.67 µM).
As to `Cc1c(N2CC[C@H](C)C(N)C2)c(F)cn2c(=O)c(C(=O)O)cc(C3CC3)c12` (single isomer, unassigned), the ED50 was 12.5 mg/kg in assay [19]; 5.2 mg/kg in [20]; 8 mg/kg in [14]; greater than 50 mg/kg in [15] (setting [29]); 2 mg/kg in assay [4]; greater than 32 mg/kg in [16] (setting [30]). Moreover, the ED50 stood at 6.3 mg/kg in [17] and 1.2 mg/kg in [21].
For the compound `Cc1c(N2C[C@@H]3CCN[C@@H]3C2)c(F)cn2c(=O)c(C(=O)O)cc(C3CC3)c12` (stereo in doubt), the ED50 worked out at 1.1 mg/kg in assay [19] (Escherichia coli, po, read-out: ED50); 0.6 mg/kg in assay [22]; 17.9 mg/kg in assay [15]; 0.5 mg/kg in assay [4]; 5 mg/kg in [16]; 1.5 mg/kg in [17] (setting [31]). Moreover, the MIC in assay [3] was found to be 0.1 µg/mL (≈ 0.269 µM); in [5], 0.78 µg/mL (≈ 2.1 µM); in assay [7] it was 0.1 µg/mL (≈ 0.269 µM); in assay [8], 3.1 µg/mL (≈ 8.35 µM); in assay [23] it was 0.05 µg/mL (≈ 0.135 µM).
